These results are taken from ChEMBL document CHEMBL4390663, “Cationic biaryl 1,2,3-triazolyl peptidomimetic amphiphiles: synthesis, antibacterial evaluation and preliminary mechanism of action studies” (Eur J Med Chem, 2019).

Data set [1] relates to Streptococcus pneumoniae. As to the kind of experiment: Antibacterial activity against MDR Streptococcus pneumoniae ATCC 700677 incubated for 18 hrs by CLSI method. The data set is classed as functional. The settings on record: ATCC 700677, 18 h.
For data set [2], the system named is Staphylococcus aureus. As to the kind of experiment: Antimicrobial activity against vancomycin resistant Staphylococcus aureus NARSA VRS10 incubated for 18 hrs by CLSI method. The data set is classed as functional. The settings on record: NARSA VRS10, 18 h.
Data set [3] deals with Staphylococcus aureus. As to the kind of experiment: Antimicrobial activity against methicillin-resistant Staphylococcus aureus ATCC 43300 incubated for 18 hrs by CLSI method. The class given is functional. The following applies: ATCC 43300, 18 h.
The subject of data set [4] is Enterococcus faecalis. As to the kind of experiment: Antimicrobial activity against vancomycin-resistant Enterococcus faecalis clinical isolate incubated for 18 hrs by CLSI method. The data set is classed as functional.
Data set [5] has as its system Staphylococcus aureus. Kind of data set: Antimicrobial activity against glycopeptide intermediate susceptible Staphylococcus aureus NRS17 incubated for 18 hrs by CLSI method. The class given is functional. The settings on record: NRS17, 18 h.
Data set [6] relates to Staphylococcus aureus. As to the kind of experiment: Antimicrobial activity against glycopeptide intermediate susceptible/methicillin-resistant Staphylococcus aureus NRS1 incubated for 18 hrs by CLSI method. The class given is functional. The following applies: NRS1, 18 h.
Data set [7] has as its system Staphylococcus aureus. Kind of data set: Antimicrobial activity against methicillin-resistant Staphylococcus aureus clinical isolate incubated for 18 hrs by CLSI method. The class given is functional.
The test system of data set [8] is Staphylococcus aureus. As to the kind of experiment: Antimicrobial activity against methicillin-resistant Staphylococcus aureus clinical isolate with reduced daptomycin susceptibility incubated for 18 hrs by CLSI method. The class given is functional.
In data set [9] the test system is Staphylococcus aureus. As to the kind of experiment: Antibacterial activity against methicillin-resistant Staphylococcus aureus NCTC 10442 incubated for 24 hrs by CLSI method. The data set is classed as functional. The following applies: NCTC 10442, 24 h. Put shortly: (§1)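 Broth microdilution per CLSI aerobic guidance in Mueller Hinton broth, ambient air, 35 °C for 24 h. DMSO stocks were diluted in water, then serially diluted with double-strength broth inoculum added, for final 0.25–128 μg/mL. […] MIC was read visually as the lowest concentration inhibiting growth; the modal value of triplicates was recorded.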

In data set [10] the test system is Escherichia coli. As to the kind of experiment: Induction of plasma membrane permeabilization in Escherichia coli NCTC 10418 at 32 ug/ml measured for 30 mins by propidium iodide staining based fluorescence assay relative to control. The data set is classed as functional. Put shortly:
(§2)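 Mid-log cells (1.5 McFarland) with 4 µM propidium iodide, dark, room temperature: S. aureus in PBS 30 min; E. coli in 5 mM HEPES/20 mM glucose pH 7.2 for 60 min, then 100 mM KCl and 0.5 mM EDTA. Fluorescence (ex 544/em 615 nm) read ~8 min baseline, then ~30 min after compound at 32 µg/mL final.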

The subject of data set [11] is Acinetobacter baumannii. As to the kind of experiment: Antimicrobial activity against Acinetobacter baumannii ATCC 19606 incubated for 18 hrs by CLSI method. The data set is classed as functional. The following applies: ATCC 19606 = CIP 70.34 = JCM 6841, 18 h. Put shortly:
(§3)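 Screen run by CO-ADD: mid-log cultures in cation-adjusted MHB, 5 × 10^5 CFU/mL, compounds at up to 32 μg/mL in 1:2 serial dilutions (8 steps), final DMSO ≤0.5%, duplicate. 37 °C for 18 h without shaking; OD600 read against media-only and untreated-bacteria references. MIC = lowest concentration giving ≥80% inhibition; colistin standard.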

Data set [12] can be described thus: Haemolytic activity in sheep erythrocytes at 5 ug/ml incubated for 2 hrs under shaking condition relative to control. The data set is classed as ADME, cell-based, Ovis aries, Erythrocyte. The settings on record: read-out: Activity. Put shortly:
(§4)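 Compounds in PBS mixed with washed sheep erythrocytes (2% final) at 5 or 50 μg/mL, rocked 2 h at 37 °C, centrifuged; supernatant absorbance at 540 nm. PBS-only value subtracted, then expressed relative to water lysis (100%). Triplicate, means reported.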

Data set [13] deals with Enterococcus faecalis. Kind of data set: Antibacterial activity against Enterococcus faecalis ATCC 29212 incubated for 24 hrs by CLSI method. The class given is functional. The following applies: ATCC 29212, 24 h.
Data set [14] has as its system Pseudomonas aeruginosa. As to the kind of experiment: Antimicrobial activity against Pseudomonas aeruginosa ATCC 27853 incubated for 18 hrs by CLSI method. The class given is functional. The settings on record: ATCC 27853, 18 h. Put shortly:
as §3

Data set [15] concerns Streptococcus pneumoniae. Kind of data set: Antibacterial activity against Streptococcus pneumoniae ATCC 49619 incubated for 24 hrs by CLSI method. The data set is classed as functional. The settings on record: ATCC 49619, 24 h. Put shortly:
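CLSI broth microdilution in MHB with 2.5% lysed horse blood, 5% CO2, 35 °C, 24 h. Compounds from 5 mg/mL DMSO stocks diluted in water plus double-strength broth; final 0.25–128 μg/mL. […] Triplicate; modal MIC read visually as lowest growth-inhibiting concentration.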

Data set [16] deals with Clostridioides difficile. As to the kind of experiment: Antibacterial activity against Clostridium difficile NSW132 RT027 incubated for 48 hrs by CLSI method. The data set is classed as functional. The following applies: NSW132 RT027, 48 h. Put shortly: (§5)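 Broth microdilution per CLSI anaerobe method in pre-reduced (2-4 h) Brucella broth with haemin and vitamin K, 35 °C anaerobically for 48 h. Compounds from 5 mg/mL DMSO stocks, twofold dilutions in water mixed with double-strength broth; final 0.25–128 μg/mL. […] Triplicate; modal MIC read visually as lowest concentration inhibiting growth.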

In data set [17] the test system is Escherichia coli. As to the kind of experiment: Induction of cytoplasmic membrane depolarization in Escherichia coli NCTC 10418 at 64 ug/ml incubated for 30 mins by diSC35 staining based fluorescence assay relative to control. The data set is classed as functional. Put shortly: (§6)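 Mid-log cells (1.5 McFarland) loaded with 4 µM diSC3(5) in the dark at room temperature: S. aureus in PBS 30 min; E. coli in 5 mM HEPES/20 mM glucose pH 7.2 for 60 min, then 100 mM KCl and 0.5 mM EDTA. Baseline fluorescence (ex 620/em 670 nm) ~8 min, then compound added (final 32 µg/mL S. aureus, 64 µg/mL E. coli), tracked ~30 min.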

Data set [18] has as its system Staphylococcus aureus. Kind of data set: Antimicrobial activity against Staphylococcus aureus ATCC 29213 incubated for 24 hrs by CLSI method. The data set is classed as functional. The following applies: ATCC 29213, 24 h. Put shortly: as §1
Data set [19] deals with Staphylococcus aureus. As to the kind of experiment: Induction of plasma membrane permeabilization in Staphylococcus aureus ATCC 29213 at 32 ug/ml measured for 30 mins by propidium iodide staining based fluorescence assay relative to control. The data set is classed as functional. Put shortly:
as §2

The test system of data set [20] is Klebsiella pneumoniae. Kind of data set: Antibacterial activity against Klebsiella pneumoniae 700603 incubated for 18 hrs by CLSI method. The class given is functional. The following applies: Klebsiella pneumoniae, 700603, 18 h. Put shortly: as §3
Data set [21] can be described thus: Haemolytic activity in sheep erythrocytes at 50 ug/ml incubated for 2 hrs under shaking condition relative to control. The following applies: read-out: Activity. The data set is classed as ADME, cell-based, Ovis aries, Erythrocyte. Put shortly: as §4
Data set [22] deals with Staphylococcus aureus. As to the kind of experiment: Induction of cytoplasmic membrane depolarization in Staphylococcus aureus ATCC 29213 at 32 ug/ml incubated for 30 mins by diSC35 staining based fluorescence assay relative to control. The class given is functional. Put shortly:
as §6

Data set [23] can be described thus: Cytotoxicity against human HEK293 cells assessed as reduction in cell growth incubated for 20 hrs by resazurin dye-based fluorometric assay. Put shortly:
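HEK293 cells, 5000 per well in DMEM + 10% FBS, exposed to compounds (top 32 μg/mL, 1:2 serial dilution ×8, ≤0.5% DMSO, duplicate) for 20 h at 37 °C, 5% CO2. Resazurin added (2.3 μg/mL final), 3 h further; fluorescence ex 560/em 590 nm. CC50 from sigmoidal dose-response fit against log concentration; tamoxifen standard.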

The test system of data set [24] is Escherichia coli. Kind of data set: Antibacterial activity against Escherichia coli ATCC 25922 incubated for 18 hrs by CLSI method. The class given is functional. The settings on record: ATCC 25922, 18 h. Put shortly: as §3
Data set [25] has as its system Staphylococcus aureus. As to the kind of experiment: Antimicrobial activity against Staphylococcus aureus ATCC 43300 incubated for 18 hrs by CLSI method. The class given is functional. The settings on record: ATCC 43300, 18 h.
The test system of data set [26] is Clostridioides difficile. Kind of data set: Antibacterial activity against Clostridium difficile ATCC 700057 incubated for 48 hrs by CLSI method. The class given is functional. The following applies: ATCC 700057, 48 h. Put shortly:
as §5

≈ marks a conversion by molar mass, not a printed value. Some results are limits rather than exact numbers.

On to `CCCCCCCCCC(=O)N[C@@H](Cc1c[nH]c2ccccc12)C(=O)N[C@H](CC(N)=O)C(=O)N[C@@H](CC(=O)O)C(=O)N[C@@H]1C(=O)NCC(=O)N[C@@H](CCCN)C(=O)N[C@@H](CC(=O)O)C(=O)N[C@H](C)C(=O)N[C@@H](CC(=O)O)C(=O)NCC(=O)N[C@H](CO)C(=O)N[C@@H]([C@H](C)CC(=O)O)C(=O)N[C@@H](CC(=O)c2ccccc2N)C(=O)O[C@@H]1C`, for which the MIC in data set [1] is 1 to 2 µg/mL (≈ 0.617 to 1.23 µM); in data set [2], 2 µg/mL (≈ 1.23 µM); in data set [3] it was 0.5 to 1 µg/mL (≈ 0.309 to 0.617 µM); in data set [4], 8 µg/mL (≈ 4.94 µM); in [5], 8 µg/mL (≈ 4.94 µM); in data set [6], 8 µg/mL (≈ 4.94 µM). Further, the figures for the MIC in [7] and in data set [8] were 2 µg/mL (≈ 1.23 µM) and 4 µg/mL (≈ 2.47 µM), respectively.

For `CC(C)CCOc1ccccc1-c1ccccc1OCc1cn(C[C@@H](CCCCN)NC(=O)CCc2ccccc2)nn1.Cl`, the MIC in [9] was 4 µg/mL; in [11], > 32 µg/mL; in data set [13], 8 µg/mL; in data set [14] it was 32 µg/mL; in [15] it was 8 µg/mL; in data set [16], 16 µg/mL. For the same molecule, the MIC amounted to 8 µg/mL in data set [18]; 32 µg/mL in [20]; 32 µg/mL in data set [24]; 16 µg/mL in data set [25]; 8 µg/mL in data set [26]. The Activity was 75% in data set [10], 460 - 900% in [17], 600% in [19] and 120 - 180% in data set [22]. Moreover, the hemolysis at 2 h, 5 ug/ml in data set [12] came to 0.2%. Besides, the hemolysis at 2 h, 50 ug/ml in data set [21] was found to be 101%. The CC50 at 20 h in data set [23] turned out to be 4.8 µg/mL.

On to `CC(C)CCOc1ccc2ccccc2c1-c1c(OCc2cn(C[C@@H](CCCCN)NC(=O)Cc3ccc4c(c3)OCO4)nn2)ccc2ccccc12.Cl`, for which the MIC in data set [9] is 8 µg/mL; in data set [1], 8 to 16 µg/mL; in [2], 8 to 16 µg/mL; in data set [3], 8 µg/mL; in data set [13] it was 8 µg/mL; in data set [4], 4 µg/mL. Also, the MIC in data set [15] was 16 µg/mL; in data set [16] it was 32 µg/mL; in [18], 8 µg/mL; in data set [5], 16 µg/mL; in data set [6], 8 to 16 µg/mL; in data set [7], > 32 µg/mL. Further, the MIC in data set [26] was 32 µg/mL; in [8] it was 8 µg/mL.

Take `CN[C@H](CC(C)C)C(=O)N[C@H]1C(=O)N[C@@H](CC(N)=O)C(=O)N[C@H]2C(=O)N[C@H]3C(=O)N[C@H](C(=O)N[C@H](C(=O)O)c4cc(O)cc(O)c4-c4cc3ccc4O)[C@H](O)c3ccc(c(Cl)c3)Oc3cc2cc(c3O[C@@H]2O[C@H](CO)[C@@H](O)[C@H](O)[C@H]2O[C@H]2C[C@](C)(N)[C@H](O)[C@H](C)O2)Oc2ccc(cc2Cl)[C@H]1O` [VANCOMYCIN]: the minimal inhibitory concentration (MIC) in data set [1] is 1 to 2 µg/mL (≈ 0.69 to 1.38 µM); in data set [4] it was > 32 µg/mL; in data set [15], 1 µg/mL (≈ 0.69 µM); in data set [16], 0.5 µg/mL (≈ 0.345 µM); in data set [5] it was 8 µg/mL (≈ 5.52 µM); in data set [6], 8 µg/mL (≈ 5.52 µM). This molecule also displayed an MIC in [26] of 0.5 µg/mL (≈ 0.345 µM).
